Source: PubChem BioAssay
Only some compounds are listed: those with a hit (about 2% of all), similar ones and a draw of the others.
PPC-1+TRAIL kill – compounds killing PPC-1 cancer cells with TRAIL present (potentiator screen, no TRAIL-free arm); PPC-1 cells + TRAIL, ATPLite viability luminescence; cell killing (% activity), % at 4 µM or 5 µM; 220,000 tested, 0.41% active; AID 1443;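 active = cell killing above 50% in the first pass at 4 µM, then a duplicate retest at 5 µM averaging 50% or more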;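 note: plate controls were cells with TRAIL plus DMSO for no effect and medium-only wells lacking cells for full effect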
HSP90 refold inh – blocks HSP90-mediated luciferase refolding in reticulocyte lysate; 290,000 tested, 0.91% active; Rabbit reticulocyte lysate, luciferase refolding luminescence, 3 h; inhibition, % at 5.6 µM;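 active = inhibition above the screen-wide mean plus 3 SD, computed separately per campaign, cut at about 16% in these data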;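 note: 0% = DMSO wells and 100% = 60 µM geldanamycin wells; inhibitors lower the luminescence because luciferase stays unfolded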
TRAIL sens C8 – sensitizes caspase-8 expressing cells to TRAIL | NB7+C8 cells + TRAIL, ATPlite viability luminescence | inhibition (viability loss, TRAIL sensitization), % at 10 µM | 360,000 tested, 1% active;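 active = compounds causing at least 50% loss of cell viability in the single-dose screen, relative to plate controls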
FLuc stim CS – firefly luciferase counter-screen for stimulation assays | activation factor at 10 µM | AID 1027 | 200,000 tested, under 10 active | ATPlite luciferase biochemical, luminescence, 10 min; 0 = ATP-free wells, 1 = DMSO control | P08659;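 active = luciferase activation factor, scaled between plate controls, of at least 2 with compound at 10 µM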
Target sequence (P08659 whole entry, looked up): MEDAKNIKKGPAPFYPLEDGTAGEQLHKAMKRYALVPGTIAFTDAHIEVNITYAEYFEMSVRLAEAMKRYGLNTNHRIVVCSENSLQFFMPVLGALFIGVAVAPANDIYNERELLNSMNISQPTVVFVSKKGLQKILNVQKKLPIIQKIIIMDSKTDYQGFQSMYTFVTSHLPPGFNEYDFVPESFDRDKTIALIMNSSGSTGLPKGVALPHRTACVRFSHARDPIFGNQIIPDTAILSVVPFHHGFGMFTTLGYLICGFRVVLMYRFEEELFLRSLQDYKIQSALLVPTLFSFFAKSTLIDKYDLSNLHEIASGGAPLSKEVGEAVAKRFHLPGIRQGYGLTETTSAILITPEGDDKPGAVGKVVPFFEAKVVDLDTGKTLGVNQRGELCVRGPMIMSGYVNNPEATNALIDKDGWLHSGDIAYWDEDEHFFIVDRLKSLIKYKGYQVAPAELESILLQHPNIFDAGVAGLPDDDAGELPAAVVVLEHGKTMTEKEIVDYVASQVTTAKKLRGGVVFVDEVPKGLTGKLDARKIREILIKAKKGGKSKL
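Assay system: Luciferase/luciferin detection reagent, cell-free biochemical luciferase assay / Read-out: luciferase activation / Benchmarks: No-ATP low control, compound-free enzyme-plus-ATP high control / Medium: PBS buffer for ATP / Detection: luminescence measurement of luciferase light output / Schedule: 10 min at ambient temperature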
FLuc inhib CS – Photinus pyralis luciferase inhibition counter-screen; 200,000 tested, 1.5% active; P08659; ATPLite firefly luciferase biochemical luminescence, 10 min; inhibition, % at 10 µM;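 active = inhibition above about 50% when tested at 10 µM, limit read from the data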
PPC-1 tox – kills PPC-1 cells; cytotoxicity, % at 5 µM; AID 1447; 1,200 tested, 50% active; PPC-1 viability, ATPlite luminescence, overnight; shares compounds with PPC-1+TRAIL kill;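 active = reconfirmed compounds whose average cytotoxicity reaches 50% or more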;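 note: 0% = DMSO-treated cells and 100% = wells holding medium but no cells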
HSP90 confirm – HSP90 inhibition, confirmation assay | shares compounds with HSP90 refold inh | 2,300 tested, 64% active | AID 1846 | inhibition, % at 5.9 µM | rabbit reticulocyte lysate, luciferase refolding luminescence, 3 h; in the data active = inhibition above about 18%;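 note: 0% = vehicle wells and 100% = reference inhibitor wells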
FLuc counter – firefly luciferase inhibition, HSP90 counter-screen | purified native firefly luciferase, luminescence | 2,300 tested, 48% active | inhibition, % at 5.9 µM | shares compounds with HSP90 refold inh;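 active = inhibition above the mean inhibition of all tested sample wells plus 3 SD, cut at about 10% in these data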;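 note: 0% = DMSO with luciferase and 100% = wells lacking luciferase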
* = called active by the depositor; / = not tested or not shown.

SMILES	PPC-1+TRAIL kill	HSP90 refold inh	TRAIL sens C8	FLuc stim CS	FLuc inhib CS	PPC-1 tox	HSP90 confirm	FLuc counter
CCOC(=O)c1ccc(Nc2cc(C)nc(C)c2C(=O)OCC)cc1	4	1	11	1	-4	-2	/	/
CCCCCCCCCn1ccc(=N)cc1	-5	-4	32	/	/	-9	/	/
CCN(CCO)c1ccc(N=Nc2cc(C)[nH]n2)cc1	77*	57*	86*	/	/	78*	76*	68*
CCOC(=O)c1c(N)sc(C(=O)Nc2ccc3c(c2)OCO3)c1C	71*	41*	78*	0.1	90*	77*	69*	59*
COc1ccc(O)c(C(=O)CC(=O)c2ccc(F)cc2)c1	80*	21*	80*	0.8	21	75*	21*	-4
O=C(/C=C/Nc1ccccc1Br)c1ccccn1	92*	87*	93*	0	97*	93*	98*	94*
CCOc1ccc(NC(=O)N2CCC(c3nc4ccccc4o3)CC2)cc1	18	1	-5	1.1	-7	/	/	/
COc1ccc(NC(=O)N(C)C[C@@H]2Oc3cc(C#CCN(C)C)ccc3S(=O)(=O)N([C@H](C)CO)C[C@H]2C)cc1	/	/	-6	/	/	/	/	/
Cc1ccc(-n2nnc(-c3nccs3)n2)cc1	82*	76*	87*	0	96*	82*	85*	81*
N#Cc1ccc(/C=C/C(=O)c2ccco2)cc1	18	-5	-14	0.9	10	/	/	/
CN(C)c1ccc(-c2nc3ccccc3n2C)cc1	88*	28*	82*	0	96*	88*	64*	53*
O=C(NCCc1ccccc1F)C(=O)Nc1nccs1	0	2	10	1	-1	-1	/	/
CCOC(=O)N1CCN(C(=O)c2nc3ccccc3s2)CC1	12	-2	2	1	2	-1	/	/
O=C(Nc1ccc(N2CCOCC2)cc1)c1cnsn1	73*	71*	71*	0.1	90*	71*	83*	76*
CCOC(=O)c1sc(N)c(C#N)c1CSc1nc2ccc(OCC)cc2[nH]1	18	1	-6	1	-4	/	/	/
COc1ccc(-c2nsc3c(N4CCCCC4)ncnc23)cc1	79*	61*	85*	0.1	89*	78*	82*	63*
Cc1ccc([C@H]2N[C@]3(CCCN(Cc4ccc(F)cc4)C3=O)[C@H]3C(=O)N(C)C(=O)[C@@H]23)cc1	/	/	7	/	/	/	/	/
CS(=O)(=O)c1ccc2nc(NC(=O)c3cccs3)sc2c1	75*	18*	81*	0.1	91*	76*	37*	23*
Cc1ccc2nc(NC(=O)c3cccs3)sc2c1	52*	19*	61*	0.3	73*	54*	40*	38*
C#CCOCCOCCOCCNc1nc(N2CCN(C(=O)[C@H](Cc3cc4ccccc4[nH]3)n3cc([C@@H](N)C(C)CC)nn3)CC2)nc(N2CCN(C(=O)[C@H](CCCCN)n3cc([C@@H](N)CO)nn3)CC2)n1 (some centres undefined)	22	12	/	1.1	-9	/	/	/
CC(=O)c1cccc(-c2ccnc3c2CC(C(=O)NCC2CCOCC2)O3)c1 (centres undefined)	/	/	10	/	/	/	/	/
Cc1cc(N=Nc2ccc(C)c(N=Nc3cc(C)c(N)cc3N)c2)c(N)cc1N	64*	17*	51*	/	/	63*	33*	51*
O=C(/C=C\Nc1ccccn1)c1ccccc1	55*	39*	56*	0.1	89*	54*	74*	70*
COc1ccc(C(=O)COC(=O)CNC(=O)c2ccccc2)cc1F	/	/	-6	/	/	/	/	/
O=C(NCc1ccco1)C1CC(=O)N(c2ccc(O)cc2)C1 (centres undefined)	-18	4	2	1.1	-8	8	/	/
SMILES	PPC-1+TRAIL kill	HSP90 refold inh	TRAIL sens C8	FLuc stim CS	FLuc inhib CS	PPC-1 tox	HSP90 confirm	FLuc counter
Cc1ccc(NCc2ccccc2O)cc1	-3	-1	-3	1	-2	-7	/	/
CC1(C)CC(=O)c2sc(NC(=O)c3cccs3)nc2C1	77*	5	85*	0.1	95*	77*	/	/
O=C(Nc1ccc(N2CCOCC2)cc1)c1cn2ccccc2n1	81*	14	81*	0.1	93*	82*	/	/
COc1ccc(-c2cc(C(=O)Nc3cccc(O)c3)no2)cc1	/	31*	73*	/	/	/	70*	54*
CCN(C(=O)COC(=O)c1cc(OC)ccc1Br)C1CCS(=O)(=O)C1 (centres undefined)	/	/	-14	/	/	/	/	/
Cc1ccc2oc(-c3cccc(N)c3)nc2c1	55*	33*	63*	0.1	88*	56*	43*	38*
Cc1ccc(-c2nn(-c3ccccc3)cc2/C=N/NC(=O)c2ccncc2)o1	29	4	18	1	-4	27	/	/
Cc1nnc(SCc2cnc(-c3ccc(C(C)C)cc3)s2)n1C	91*	38*	88*	0	95*	91*	50*	41*
CN(C)c1cccc(C(=O)N/N=C/c2ccccc2F)c1	62*	36*	79*	0	95*	59*	73*	60*
COc1cc(/C=N/Nc2ccccc2[N+](=O)[O-])cc(OC)c1O	26	1	18	0.8	16	/	/	/
O=C(Nc1nccs1)c1ccc(-c2ccc([N+](=O)[O-])cc2)o1	28	6	23	0.8	21	/	/	/
O=C(Nc1cccc(Cl)c1)N1CCc2ccccc2C1	/	-3	3	/	/	/	/	/
O=C(O)c1c[nH]c2nccnc12	/	/	11	/	/	/	/	/
CCc1cc(C(=O)N2CCCC(Nc3ccc(F)c(F)c3)C2)n(C)n1 (centres undefined)	/	-1	-6	/	/	/	/	/
CC(C)[C@@H](CO)NC(=O)c1ccc2c3n(nc2c1)-c1ccccc1CO3	71*	/	71*	/	/	69*	/	/
O=C(Nc1ccc2c(c1)OCO2)c1cc(Cl)ccn1	/	/	29	/	/	/	/	/
COCCN(Cc1nc(-c2ccc(-c3ccccc3)cc2)oc1C)C(C)C	/	85*	18	/	/	/	89*	21*
COc1ccc2oc(C(=O)N3CCN(C(c4ccccc4)c4ccccc4)CC3)c(C)c2c1	/	/	19	/	/	/	/	/
O=C(c1ccccc1)C1C(=O)c2ccccc2C1=O	-8	2	13	1	-3	/	/	/
c1ccc(-c2cn3c4c(sc3n2)CCCC4)cc1	82*	33*	85*	0.1	95*	83*	83*	80*
CCOc1ccc2nc(-c3ccccc3)[nH]c2c1	48	19*	69*	0.2	84*	56*	21*	13*
CC1=CC(=C2C(=O)c3ccccc3C2=O)C=C(C)N1Cc1ccco1	-16	2	35	0.6	38	/	/	/
